The values below come from ChEMBL document CHEMBL3745596, “Chlorophenoxy aminoalkyl derivatives as histamine H(3)R ligands and antiseizure agents” (Bioorg Med Chem, 2016).

One series has as its system HEK293. In words: Antiproliferative activity against human HEK293 cells assessed as cell viability after 48 hrs by formazan EZ4U dye based assay. Particulars: HEK293, 48 h. In outline:
(§1)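 HEK-293 (1.5 × 10⁴/well) or IMR-32 (2 × 10⁴/well) cells in DMEM with 10% FBS, 37 °C, 5% CO₂, grown 24 h to about 60% confluence; compounds 0.01–250 µM final, DMSO at most 1%, 48 h.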

Series [1] can be described thus: Antiproliferative activity against human IMR32 cells assessed as cell viability after 48 hrs by formazan EZ4U dye based assay. Particulars: IMR-32, 48 h. In outline:
as §1

The subject of a further series is Liver microsome. In words: Drug metabolism in human liver microsomes after 2 hrs by UPLC-MS/MS analysis. The format is ADME. The method, boiled down:
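Pooled adult male and female human liver microsomes 1 mg/mL in 0.1 M Tris–HCl pH 7.4 with NADPH regeneration system; started after 5 min preincubation at 37 °C, incubated 2 h at 37 °C, stopped with cold methanol, centrifuged, supernatant analysed by UPLC with ESI tandem quadrupole MS.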

Another series concerns the target Cytochrome P450 3A4 (Homo sapiens, UniProt P08684). In words: Inhibition of CYP3A4 (unknown origin) up to 10 uM. The format is ADME.
Series [2] addresses T1, Histamine H3 receptor (Homo sapiens, UniProt Q9Y5N1). In words: Displacement of [3H]-Nalpha-methylhistamine from human recombinant histamine H3 receptor expressed in HEK293 cells after 90 mins. The format is cell-based. (In general: In a radioligand displacement assay an active substance lowers the binding of a labelled ligand.)
For series [3], the target named is T1, Histamine H3 receptor. In words: Antagonist activity at human recombinant histamine H3 receptor expressed in HEK293 cells assessed as inhibition of forskolin/(R)(-)-alpha-methylhistamine-induced cAMP accumulation after 1 hr by TR-FRET immunoassay. The format is functional, cell-based. In outline:
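HEK293 cells stably expressing hH3R, stimulated 30 min at room temperature with (R)(-)-α-methylhistamine (15 nM), forskolin and antagonist (0.1 nM–10 µM range) added together. cAMP read by TR-FRET (Eu-cAMP tracer, ULight anti-cAMP antibody, 1 h), converted via cAMP standard curve to % maximal response. Sigmoidal dose–response fit; mean of three experiments, each in triplicate.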
For orientation: Cyclic AMP is a second messenger, typically raised through Gs and lowered through Gi signalling.

For series [4], the system named is Mus musculus. In words: Anticonvulsant activity in CF1 albino mouse assessed as protection against maximal electroshock-induced seizure at 3 mg/kg, ip after 0.5 hrs. The format is functional, organism-based. In outline:
(§2)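 Male CF-1 mice dosed ip as suspension in 0.5% methylcellulose. Corneal electrodes deliver 60 Hz alternating current, 50 mA for […], after a drop of 0.5% tetracaine HCl in 0.9% NaCl per eye. Protection means abolition of hindlimb tonic extension; scored as protected/tested, or ED50 with 95% confidence interval.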
On the technique in general: In the maximal electroshock model the usual endpoint is tonic extension of the hind limbs.

Series [5] relates to Mus musculus. In words: Anticonvulsant activity in CF1 albino mouse assessed as protection against maximal electroshock-induced seizure at 10 mg/kg, ip after 0.5 hrs. The class given is functional, organism-based. The method, boiled down: as §2
Series [6] relates to Mus musculus. In words: Anticonvulsant activity in CF1 albino mouse assessed as protection against maximal electroshock-induced seizure at 30 mg/kg, ip after 0.5 hrs. The class given is functional, organism-based. The method, boiled down: as §2
The subject of series [7] is Mus musculus. In words: Anticonvulsant activity in CF1 albino mouse assessed as protection against maximal electroshock-induced seizure at 30 mg/kg, ip after 4 hrs. The format is functional, organism-based. In outline: as §2
In series [8] the test system is Mus musculus. In words: Anticonvulsant activity in CF1 albino mouse assessed as protection against maximal electroshock-induced seizure at 100 mg/kg, ip after 0.5 hrs. The class given is functional, organism-based. In outline: as §2
The test system of series [9] is Mus musculus. In words: Anticonvulsant activity in CF1 albino mouse assessed as protection against maximal electroshock-induced seizure at 100 mg/kg, ip after 4 hrs. The format is functional, organism-based. The method, boiled down: as §2
The test system of series [10] is Mus musculus. In words: Anticonvulsant activity in CF1 albino mouse assessed as protection against subcutaneous pentetrazole-induced seizure at 30 mg/kg, ip after 0.5 hrs. The class given is functional, organism-based. The method, boiled down:
(§3)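 Male CF-1 mice, ip in 0.5% methylcellulose; pentetrazole at CD97 (85 mg/kg) injected subcutaneously in a loose fold of neck skin. Observed 30 min; absence of even a threshold seizure (single clonic spasm lasting at least 5 s) counted as protection. Scored protected/tested, or ED50.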

In series [11] the test system is Mus musculus. In words: Anticonvulsant activity in CF1 albino mouse assessed as protection against subcutaneous pentetrazole-induced seizure at 30 mg/kg, ip after 4 hrs. The format is functional, organism-based. In outline: as §3
Series [12] deals with Mus musculus. In words: Neurotoxicity in CF1 albino mouse at 3 mg/kg, ip after 0.5 hrs by rotarod test. The class given is toxicity, organism-based. Particulars: in vivo. In outline:
(§4)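 Rotarod neurotoxicity in male albino CF-1 mice dosed ip with compound suspended in 0.5% methylcellulose. Animal placed on a 1 inch diameter knurled plastic rod rotating at 6 rpm. Neurotoxicity scored when the animal falls off three times within 1 min. Readout is number of animals toxic/number tested at the stated time after dosing. TD50 with 95% confidence interval from the quantitative study.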

For series [13], the system named is Mus musculus. In words: Neurotoxicity in CF1 albino mouse at 10 mg/kg, ip after 0.5 hrs by rotarod test. The class given is toxicity, organism-based. Particulars: in vivo. The method, boiled down: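 Rotarod neurotoxicity in male CF-1 mice dosed ip as 0.5% methylcellulose suspension: mouse placed on 1 inch knurled rod rotating at 6 rpm; toxicity when the animal falls off three times within 1 min, with other signs noted. Scored as toxic/tested at 0.5 h and 4 h.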

In series [14] the test system is Mus musculus. In words: Neurotoxicity in CF1 albino mouse at 30 mg/kg, ip after 0.5 hrs by rotarod test. The class given is toxicity, organism-based. Particulars: in vivo. In outline:
as §4

Series [15] relates to Mus musculus. In words: Neurotoxicity in CF1 albino mouse at 30 mg/kg, ip after 4 hrs by rotarod test. Particulars: in vivo. The format is toxicity, organism-based. The method, boiled down:
as §4

The test system of series [16] is Mus musculus. In words: Neurotoxicity in CF1 albino mouse assessed as unable to grasp rotarod and death at 100 mg/kg, ip after 0.5 hrs by rotarod test. The class given is toxicity, organism-based. The following applies: in vivo. In outline: (§5)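 Male albino CF-1 mice dosed ip with compound suspended in 0.5% methylcellulose, then placed on a 1-inch knurled plastic rod turning at 6 rpm. A fall three times within 1 min counted as neurotoxicity. Observations were made at 0.5 h and 4 h after dosing. Result given as animals showing toxicity per animals tested, with the kind of toxicity recorded.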

In series [17] the test system is Mus musculus. In words: Neurotoxicity in CF1 albino mouse at 100 mg/kg, ip after 4 hrs by rotarod test. The format is toxicity, organism-based. Particulars: in vivo. In outline: as §4
In series [18] the test system is Mus musculus. In words: Neurotoxicity in CF1 albino mouse assessed as death at 300 mg/kg, ip after 0.5 hrs by rotarod test. The format is toxicity, organism-based. The following applies: in vivo. The method, boiled down: as §5
In series [19] the test system is Mus musculus. In words: Neurotoxicity in CF1 albino mouse at 300 mg/kg, ip after 4 hrs by rotarod test. The class given is toxicity, organism-based. The following applies: in vivo. The method, boiled down: as §4
The next series concerns Rattus norvegicus. In words: Anticonvulsant activity in Sprague-Dawley rat assessed as protection against maximal electroshock-induced seizure at 30 mg/kg, po. The format is functional.

Calls of active or inactive are those of the source.

T1 sequence (Q9Y5N1 whole entry): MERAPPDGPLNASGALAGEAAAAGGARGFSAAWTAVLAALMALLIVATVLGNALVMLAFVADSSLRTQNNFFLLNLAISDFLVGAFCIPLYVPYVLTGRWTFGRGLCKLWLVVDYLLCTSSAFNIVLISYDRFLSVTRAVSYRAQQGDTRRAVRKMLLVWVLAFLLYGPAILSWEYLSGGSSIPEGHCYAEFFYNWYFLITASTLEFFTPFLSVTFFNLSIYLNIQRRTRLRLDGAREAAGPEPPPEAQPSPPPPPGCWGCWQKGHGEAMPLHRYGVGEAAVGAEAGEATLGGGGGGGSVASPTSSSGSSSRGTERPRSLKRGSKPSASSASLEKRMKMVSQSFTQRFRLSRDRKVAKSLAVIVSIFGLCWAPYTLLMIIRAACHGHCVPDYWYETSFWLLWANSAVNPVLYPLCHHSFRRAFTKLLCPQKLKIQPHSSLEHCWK
Cytochrome P450 3A4, sequence (P08684 whole entry): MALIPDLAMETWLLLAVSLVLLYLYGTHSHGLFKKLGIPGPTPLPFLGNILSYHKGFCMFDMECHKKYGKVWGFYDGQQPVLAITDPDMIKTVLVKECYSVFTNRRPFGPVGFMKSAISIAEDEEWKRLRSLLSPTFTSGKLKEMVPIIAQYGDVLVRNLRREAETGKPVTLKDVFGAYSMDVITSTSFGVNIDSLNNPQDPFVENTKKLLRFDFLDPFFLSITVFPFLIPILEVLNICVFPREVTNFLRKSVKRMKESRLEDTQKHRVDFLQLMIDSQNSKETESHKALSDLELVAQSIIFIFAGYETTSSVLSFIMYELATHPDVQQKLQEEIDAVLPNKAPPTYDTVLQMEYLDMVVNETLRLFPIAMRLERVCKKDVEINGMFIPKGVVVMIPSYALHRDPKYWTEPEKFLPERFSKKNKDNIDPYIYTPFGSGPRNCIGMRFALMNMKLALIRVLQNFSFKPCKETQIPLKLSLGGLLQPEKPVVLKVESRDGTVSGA

As usually defined, the IC50 is the midpoint of a concentration-inhibition curve. For orientation: Ki means the equilibrium dissociation constant of an inhibitor or competing ligand from its target. What is called EC50 is the midpoint of the concentration-response curve. Turning to `Clc1ccc(OCCCCCCCN2CCCCC2)cc1.O=C(O)C(=O)O`, the figures for the 50% inhibitory concentration (IC50) (in the series on HEK293; in [1]) were 33.6 µM and 15.5 µM, respectively. The Drug metabolism result in the series with Liver microsome is listed as “metabolite_detected”. In addition, at Cytochrome P450 3A4, the “inhibition (INH)” value is given as “Not Active”. The Ki on Histamine H3 receptor [2] was 128 nM. The EC50 on Histamine H3 receptor [3] was 75 nM. Moreover, the result with Mus musculus [4], with Mus musculus [5], in the series with Mus musculus [7], in the series with Mus musculus [10] and with Mus musculus [11] was inactive. For the same compound, the result with Mus musculus [6], in the series with Mus musculus [8] and in the series on Mus musculus [9] was Active. Besides, the Activity entry in the series on Mus musculus [12] is listed as “Non-toxic”; with Mus musculus [13], “Non-toxic”; in the series on Mus musculus [14], “Non-toxic”; in the series with Mus musculus [15] it was “Non-toxic”; in the series with Mus musculus [16], “Toxic”; in the series with Mus musculus [17] it was “Non-toxic”. Besides, the Activity entry is “Toxic” in the series with Mus musculus [18], “Non-toxic” in the series on Mus musculus [19] and 25% with Rattus norvegicus.
